Series [1] is filed under the species Cavia porcellus. In words: The degree of cardiac depression produced by a concentration of 10 E-4 M was determined in guinea pig. Format: functional. In short, it runs like this:
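Cardiac depression was measured at 10⁻⁴ M in the isolated guinea pig left atrial preparation and taken as an index of class I activity.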

Series [2] is filed under the species Cavia porcellus. In words: Concentration required to prolong the effective refractory period (ERP) by 25% in isolated guinea pig left atria. Format: functional. In short, it runs like this:
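Isolated guinea pig left atria were studied by the extrastimulus technique. The molar concentration raising ERP by 25% (ED25) was determined. Values are the mean of two similar determinations, ±4%.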

The species entered for series [3] is Cavia porcellus. The series can be described thus: Maximum rate of depolarization (MRD) during phase 0 in guinea pig right papillary muscle was determined at concentration 5 x 10E-9 M. Format: functional, Muscle tissue. Summed up:
(§1)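 Isolated guinea pig right papillary muscle exposed to the concentration given in each line. Action potential duration was read at 50% and 90% repolarization, and phase 0 maximum rate of depolarization (MRD) was also recorded. Values are means ± SD of 30 or 31 observations from three preparations, compared with control by t test.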

For series [4], the species on record is Cavia porcellus. The series can be described thus: Maximum rate of depolarization (MRD) during phase 0 in guinea pig right papillary muscle was determined at concentration 2 x 10E-5 M. Format: functional, Muscle tissue. In short, it runs like this:
as §1

The species named for series [5] is Cavia porcellus. In words: Action potential duration (APD50) repolarization in guinea pig right papillary muscle was determined at concentration 10E-6 M. Format: functional, Muscle tissue. Summed up:
as §1

The species entered for series [6] is Cavia porcellus. In words: Maximum rate of depolarization (MRD) during phase 0 in guinea pig right papillary muscle was determined at concentration 10E-6 M. Format: functional, Muscle tissue. In short, it runs like this:
as §1

Series [7] is filed under the species Cavia porcellus. The series can be described thus: Action potential duration (APD90) repolarization in guinea pig right papillary muscle was determined at concentration 5 x 10E-9 M. Format: functional, Muscle tissue. In short, it runs like this: as §1
The species named for series [8] is Cavia porcellus. The series can be described thus: Maximum rate of depolarization (MRD) during phase 0 in guinea pig right papillary muscle was determined at concentration 5 x 10E-8 M. Format: functional, Muscle tissue. Summed up: as §1
Series [9] can be described thus: Oral bioavailability in man. Format: ADME, organism-based. The conditions noted are these: human, in vivo.
Series [10] can be described thus: Oral bioavailability in dog. Format: ADME, organism-based, Canis lupus familiaris. The conditions noted are these: in vivo.
A short description of series [11]: Distribution coefficient at pH 7.4. Format: physicochemical. The conditions noted are these: octanol/water.
The species named for series [12] is Cavia porcellus. In words: Action potential duration (APD50) repolarization in guinea pig right papillary muscle was determined at concentration 2 x 10E-5 M. Format: functional, Muscle tissue. Summed up: as §1
Series [13] is filed under the species Cavia porcellus. In words: Action potential duration (APD90) repolarization in guinea pig right papillary muscle was determined at concentration 10E-6 M. Format: functional, Muscle tissue. In short, it runs like this: as §1
Series [14] is filed under the species Cavia porcellus. In words: Action potential duration (APD90) repolarization in guinea pig right papillary muscle was determined at concentration 5 x 10E-8 M. Format: functional, Muscle tissue. In short, it runs like this:
as §1

The species entered for series [15] is Cavia porcellus. In words: Action potential duration (APD50) repolarization in guinea pig right papillary muscle was determined at concentration 5 x 10E-8 M. Format: functional, Muscle tissue. In short, it runs like this:
as §1

Series [16] is filed under the species Cavia porcellus. The series can be described thus: Action potential duration (APD50) repolarization in guinea pig right papillary muscle was determined at concentration 5 x 10E-9 M. Format: functional, Muscle tissue. In short, it runs like this: as §1

Usually bioavailability stands for dose-corrected exposure relative to a reference, in per cent. A lower bioavailability goes with poor availability. For orientation: logD means lipophilicity at a set pH, counting ionised and neutral species. Read a low logD as a more hydrophilic compound.

Structures are written as SMILES. Where “and” joins values, the source holds several entries; their conditions need not be identical. Equal entries are not always repeated.

`CN(CCOc1ccccc1NS(C)(=O)=O)CCc1ccc(NS(C)(=O)=O)cc1.Cl` displayed a Cardiac depression in series [1] of 19%. Moreover, the ED25 in [2] is 2.5 µM.

Regarding `CN(CCOc1cccc(C(N)=O)c1)CCc1ccc(NS(C)(=O)=O)cc1`, the Cardiac depression in series [1] is 3%. In series [2], this compound showed an ED25 of 0.82 µM.

On to `CC(C)NCC(O)c1ccc(NS(C)(=O)=O)cc1` (configuration not stated) [SOTALOL], for which the Cardiac depression in series [1] worked out at 5%. Also, the ED25 in series [2] worked out at 200 µM.

`CN(CCOc1ccc(NS(C)(=O)=O)cc1Cl)CCc1ccc(NS(C)(=O)=O)cc1` returned a Cardiac depression in [1] of 16%. In addition, in series [2], the ED25 was 18 µM.

Compound `CN(CCCCOc1ccc(NS(C)(=O)=O)cc1)CCc1ccc(NS(C)(=O)=O)cc1.Cl` registered a Cardiac depression in [1] of 23%. Moreover, the ED25 in series [2] amounted to 40 µM.

`CN(CCc1ccc(NS(C)(=O)=O)cc1)CCc1ccc(NS(C)(=O)=O)cc1` returned a Cardiac depression in [1] of 20%. Further, the ED25 in series [2] was 2 µM.

`CNC(=O)Nc1ccc(OCCN(C)CCc2ccc(NS(C)(=O)=O)cc2)cc1.Cl`: the Cardiac depression in [1] is 0%. Besides, the ED25 in series [2] came to 70 µM.

On to `CN(CCOc1ccc(C(N)=O)cc1)CCc1ccc(NS(C)(=O)=O)cc1`, for which, in [1], the Cardiac depression is 7%. In [2], this compound returned an ED25 of 1.5 µM.

As for `CN(CCOC(c1ccccc1)c1ccc(NS(C)(=O)=O)cc1)CCc1ccc(NS(C)(=O)=O)cc1` (configuration not stated), the Cardiac depression in [1] is recorded as 35%. This compound came in with an ED25 in series [2] of 12 µM.

In turn, `CNC(=O)c1ccc(OCCN(C)CCc2ccc(NS(C)(=O)=O)cc2)cc1.Cl` displayed a Cardiac depression in series [1] of 5%. In [2], this compound came in with an ED25 of 1.5 µM.

Regarding `CN(CCOc1cccc(NS(C)(=O)=O)c1)CCc1ccc(NS(C)(=O)=O)cc1`, the Cardiac depression in [1] turned out to be 9%. For the same compound, in [2], the ED25 is 3 µM.

In the case of `CCN(CC)C(=O)c1ccc(OCCN(C)CCc2ccc(NS(C)(=O)=O)cc2)cc1`, the Cardiac depression in series [1] came to 9%. In series [2], this compound showed an ED25 of 32 µM.

In [1], `CN(CCOc1ccc(C(=O)N2CCOCC2)cc1)CCc1ccc(NS(C)(=O)=O)cc1.Cl` showed a Cardiac depression of 15%. For the same compound, the ED25 in series [2] is 20 µM.

Consider `CN(CCCOc1ccc(NS(C)(=O)=O)cc1)CCc1ccc(NS(C)(=O)=O)cc1.Cl`, for which the Cardiac depression in series [1] is 44%. This compound also showed an ED25 in series [2] of 20 µM.

Take `CN(CCCc1ccc(NS(C)(=O)=O)cc1)CCc1ccc(NS(C)(=O)=O)cc1`: in [1], the Cardiac depression is listed as 23%. The compound further gave an ED25 in [2] of 2.7 µM.

`COC(=O)c1ccc(OCCN(C)CCc2ccc(NS(C)(=O)=O)cc2)cc1` showed a Cardiac depression in series [1] of 47%. Further, the ED25 in series [2] stood at 4.1 µM.

In turn, `CN(CCOc1ccc(CC(N)=O)cc1)CCc1ccc(NS(C)(=O)=O)cc1` displayed a Cardiac depression in series [1] of 7%. In series [2], this compound returned an ED25 of 10 µM.

`CN(CCSc1ccc(NS(C)(=O)=O)cc1)CCc1ccc(NS(C)(=O)=O)cc1`: the Cardiac depression in series [1] stood at 21%. In addition, in [2], the ED25 worked out at 0.3 µM.

`CN(CCOc1ccc(C(F)(F)F)cc1)CCc1ccc(NS(C)(=O)=O)cc1.Cl` returned a Cardiac depression in series [1] of 30%. The compound further came in with an ED25 in [2] of 90 µM.

In [1], `Cc1ccc(NS(C)(=O)=O)c(OCCN(C)CCc2ccc(NS(C)(=O)=O)cc2)c1.Cl` yielded a Cardiac depression of 24%. The same compound yielded an ED25 in [2] of 17 µM.

Regarding `CN(CCOc1ccc(NS(C)(=O)=O)cc1)CCc1ccc(NS(C)(=O)=O)cc1` [DOFETILIDE], the Cardiac depression in series [1] came out at 0%. The MRD in [3] came to 261 V s-1; in series [4], 273 V s-1; in [6] it was 269 V s-1; in series [8], 273 V s-1. Also, the APD50 in series [5] is 223 ms; in series [12], 209 ms; in [15], 197 ms; in [16], 170 ms. In addition, the APD90 in series [7] was <209 ms and <273 ms; in series [13], 288 ms; in series [14], 246 ms. Besides, the values for the bioavailability in [9] and in series [10] were 100% and 72%, respectively. Also, in series [11], the logD was found to be 0.96. Moreover, in series [2], the ED25 worked out at 0.13 µM.

`Cc1ccc(OCCN(C)CCc2ccc(NS(C)(=O)=O)cc2)c(C(N)=O)c1.Cl` gave a Cardiac depression in [1] of 22%. Besides, the ED25 in series [2] is 1 µM.

In the case of `CN(CCOc1ccc(S(N)(=O)=O)cc1)CCc1ccc(NS(C)(=O)=O)cc1`, the Cardiac depression in series [1] was 7%. Also, the ED25 in series [2] is 2.2 µM.

In series [1], `CN(CCCCc1ccc(NS(C)(=O)=O)cc1)CCc1ccc(NS(C)(=O)=O)cc1` had a Cardiac depression of 32%. In addition, the ED25 in series [2] was 67 µM.

The record behind these values is ChEMBL document CHEMBL1124739, “Selective class III antiarrhythmic agents. 1 Bis(arylalkyl)amines” (J Med Chem, 1990).
